This is an account of results in ChEMBL document CHEMBL3272179, “Synthetic metabolites of neurohypophyseal hormones. (Des-9-glycinamide)oxytocin and (des-9-glycinamide, des-8-leucine)oxytocin” (1976).

Assay [1] in a line: Oxytocic activity in uterine horns of rat […]. It counts as functional. In a few lines:
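Six isolated uterine horns from three rats in natural estrus, with estrus confirmed by vaginal smear on the assay morning. Holton method as modified by Munsick, in Mg2+-free van Dyke-Hastings bathing solution. Four-point design or matches against USP Posterior Pituitary Reference Standard.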

In assay [2] the test system is Gallus gallus. The assay is described as follows: Vasodepressor activity in conscious chicken. The format is functional. In a few lines: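 Conscious chickens, minimum three, procedure of Coon. Tested for agonist activity at up to 1 mg analog per injection. Four-point design or matches against USP Posterior Pituitary Reference Standard.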
Assay [3] relates to Rattus norvegicus. The assay can be described thus: Antidiuretic activity in inactin- and ethanol-anesthetized, hydrated Sprague-Dawley rat assessed as maximal depression of rate of urine flow. The format is functional. In a few lines:
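Six male Sprague-Dawley rats, anesthetized with Inactin and ethanol and hydrated. Method of Jeffers et al. as modified by Sawyer. The effective response was the maximal depression of urine flow rate. Four-point design or matches against USP Posterior Pituitary Reference Standard.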

The test system of assay [4] is Rattus norvegicus. The assay is described as follows: Pressor activity in atropinized and urethane-anesthetized rat at 1 mg. The format is functional, organism-based. The method in brief:
(§1)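 Minimum of five atropinized, urethane-anesthetized male rats, following U.S. Pharmacopeia procedures. Tested for agonist and antagonist activity at single doses up to 1 mg. USP Posterior Pituitary Reference Standard used as reference.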

The subject of assay [5] is Gallus gallus. The assay can be described thus: Inhibition of oxytocin-induced vasodepressor activity in conscious chicken. The format is functional, organism-based. The method in brief: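 Analog and oxytocin injected simultaneously into conscious chickens (minimum three), procedure of Coon. Oxytocin held at 5×10^-11 mol while analog dose was raised stepwise to 5×10^-4 mol. Read-out was inhibition of the oxytocin vasodepressor response.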

The test system of the next assay is Anura. The assay is described as follows: Hydroosmotic activity in toad urinary bladder assessed as water transport. It counts as functional. In a few lines: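 Water transport across toad urinary bladder measured by Bentley's method as modified by Eggena et al. At least five animals. Four-point design or matches against USP Posterior Pituitary Reference Standard.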

The subject of assay [6] is Rattus norvegicus. The assay can be described thus: Pressor activity in atropinized and urethane-anesthetized rat. The format is functional. The method in brief:
as §1

Calls of active or inactive are those of the source. The calls are words filed in the database; no cut-off is given here. Positions of bridges follow the written chain, without caps; N, C: chain ends. Residues, ends and D or L forms follow the SMILES beside them.

As for `CC[C@H](C)[C@@H]1NC(=O)[C@H](Cc2ccc(O)cc2)NC(=O)[C@@H](N)CSSC[C@@H](C(=O)N2CCC[C@H]2C(=O)O)NC(=O)[C@H](CC(N)=O)NC(=O)[C@H](CCC(N)=O)NC1=O` (H-CYIQNCP-OH; disulfide 1-6), the Activity is recorded as 2.7 U/mg in assay [1], 0.1 U/mg with Gallus gallus [2] and 0.06 U/mg in the assay on Rattus norvegicus [3]. In addition, the result in the assay on Rattus norvegicus [4] was inactive.
For the compound `CC[C@H](C)[C@@H]1NC(=O)[C@H](Cc2ccc(O)cc2)NC(=O)[C@@H](N)CSSC[C@@H](C(=O)N2CCC[C@H]2C(=O)N[C@@H](CC(C)C)C(=O)O)NC(=O)[C@H](CC(N)=O)NC(=O)[C@H](CCC(N)=O)NC1=O` (H-CYIQNCPL-OH; disulfide 1-6), the values for the Activity (in assay [1]; in the assay on Rattus norvegicus [3]; in the assay on Anura) were 2.4 U/mg, 0.08 U/mg and 4 ×10⁻⁹ M, respectively. Further, the inhibition entry with Gallus gallus [5] is “Active”. Moreover, in the assay on Rattus norvegicus [4], the result was inactive.
`CC[C@H](C)[C@@H]1NC(=O)[C@H](Cc2ccc(O)cc2)NC(=O)[C@@H](N)CSSC[C@@H](C(=O)N2CCC[C@H]2C(=O)N[C@@H](CC(C)C)C(=O)NCC(N)=O)NC(=O)[C@H](CC(N)=O)NC(=O)[C@H](CCC(N)=O)NC1=O` [OXYTOCIN]: the Activity in assay [1] was found to be 546 U/mg; in the assay on Gallus gallus [2], 507 U/mg; with Rattus norvegicus [6], 3.1 U/mg; with Rattus norvegicus [3], 2.1 U/mg; in the assay on Anura, 2.3 ×10⁻⁹ M.
